SENP6 inh: SENP6 protease inhibitors, primary screen, biochemical, luminescence, uHTS. 1.8% of 330,000 active. Sentrin-specific protease 6 (Homo sapiens), Q9GZR1. Recombinant SENP6 catalytic domain, aminoluciferin luminescence. inhibition, % at 10 µM. AID 2599, 2010;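 active means inhibition above about 50% at the single tested dose, limit read from the data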
Target sequence (Q9GZR1 628-1112 limits assumed): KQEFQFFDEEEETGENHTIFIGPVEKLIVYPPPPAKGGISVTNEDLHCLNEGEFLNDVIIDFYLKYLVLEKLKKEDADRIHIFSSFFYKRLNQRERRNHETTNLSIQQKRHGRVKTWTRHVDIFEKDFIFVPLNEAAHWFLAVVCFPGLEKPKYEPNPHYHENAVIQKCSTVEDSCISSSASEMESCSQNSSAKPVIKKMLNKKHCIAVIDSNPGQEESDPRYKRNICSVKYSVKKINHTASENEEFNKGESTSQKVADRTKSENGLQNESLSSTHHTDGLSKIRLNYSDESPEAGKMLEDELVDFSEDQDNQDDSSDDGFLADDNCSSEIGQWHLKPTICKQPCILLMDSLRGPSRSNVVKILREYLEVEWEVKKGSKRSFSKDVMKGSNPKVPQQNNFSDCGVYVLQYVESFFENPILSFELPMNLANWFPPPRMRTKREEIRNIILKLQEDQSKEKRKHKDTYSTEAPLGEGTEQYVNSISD
SENP8 block-1: SENP8 protease inhibitors, primary screen, biochemical, luminescence. purified SENP8, Z-RLRGG-aminoluciferin cleavage. inhibition, % at 10 µM. 1.2% of 330,000 active; in the data active means inhibition above about 50%
SENP1 FRET inh: human SENP1 catalytic domain inhibitors, primary screen, biochemical, FRET, uHTS. recombinant SENP1 catalytic domain, CyPet-SUMO1-YPet FRET cleavage. Sentrin-specific protease 1 (Homo sapiens), Q9P0U3. inhibition, % at 10 µM. 0.21% of 360,000 active;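 active means inhibition at least 30% at 10 µM, raw YFP signal under a set limit, fluorescence ratio 0.5 to 1.5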
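System: Recombinant human SENP1 catalytic domain, His6-tagged | Incubation: Enzyme reaction for 50 min at room temperature, dark | Medium: Tris pH 8 with BME, BSA, NP40 and catalase | Also added: 25 nM SUMO1 FRET substrate | Compound: 10 µM single point, 0.5% DMSO | Measured by: FRET fluorescence in CFP and YFP emission channels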
SENP7 inh: SENP7 protease inhibitors, primary screen, biochemical, luminescence, uHTS; recombinant SENP7, Z-RLRGG-aminoluciferin luminescence, 40 min; inhibition, % at 5 µM; 1.5% of 330,000 active; AID 434973, 2010;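 active means inhibition above about 50% at the single test dose, limit read from the data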
SENP8 block-2: human SENP8 protease inhibitors, primary screen, biochemical, fluorescence, Nedd8 protein substrate, uHTS | 0.64% of 360,000 active | inhibition, % at 20 µM | AID 602440, 2012 | recombinant SENP8 | Sentrin-specific protease 8 (Homo sapiens), Q96LD8; in the data active means inhibition mostly above about 40%, no sharp cut-off; inactive means mostly below about 27%
SENP8 confirm: SENP8 protease inhibitors, retest, confirmation, biochemical, luminescence, single concentration; inhibition, % at 12.5 µM; 40% of 6,200 active; shares compounds with SENP7 inh; AID 488912, 2010; Recombinant SENP8, Z-RLRGG-aminoluciferin luminescence, 60 min;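 active means mean inhibition across replicates above about 50%, limit read from the data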
SENP6 confirm: SENP6 protease inhibitors, confirmation, biochemical, luminescence, single concentration; shares compounds with SENP7 inh; recombinant SENP6, Z-RLRGG-aminoluciferin luminescence; inhibition, % at 12.5 µM; 58% of 6,200 active; AID 488915, 2010
SENP7 confirm: SENP7 protease inhibitors, retest, confirmation, biochemical, luminescence, single concentration. shares compounds with SENP7 inh. recombinant SENP7, Z-RLRGG-aminoluciferin luminescence, 40 min. inhibition, % at 12.5 µM. 69% of 6,200 active
Casp3 select: caspase-3 protease inhibitors, confirmation, selectivity assay for SENP inhibitor project, biochemical, single concentration; shares compounds with SENP7 inh; purified caspase-3, Z-DEVD-aminoluciferin luminescence, 60 min; inhibition, % at 12.5 µM; 60% of 6,200 active; AID 488918, 2010;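 active means mean inhibition above about 50%, limit read from the data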
SENP luc ctr: counter-screen for SENP inhibitors: luminescence interference | AID 488919 | inhibition, % at 12.5 µM | 39% of 6,200 active | shares compounds with SENP7 inh | Pre-incubated SENP8/Z-RLRGG-aminoluciferin, luciferase luminescence interference;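 active means mean inhibition above about 50% when retested at one dose, limit read from the data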
Of the large screens only hits and unclear results are named; the others gave an inactive call (follow-up assays come after a bar, where shown); ! = a repeat was not active. Most compounds without a hit are left out; they make up all but 2.5% or so of the library.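 How the source made its calls, unless noted: active means mean inhibition above about 50% in the one-dose retest (limit read from the data); inactive means the rest.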

CC1CCCCC1NC(=O)c1ccc(-n2cncn2)cc1 (stereo not drawn)	none
Cn1sc(NC(=O)c2cccc(Cl)c2)nc1=O	SENP6 inh 69, SENP8 block-1 65, SENP7 inh 70 | SENP8 confirm inactive | SENP6 confirm 72 | SENP7 confirm 92 | Casp3 select 82 | SENP luc ctr 72
c1ccc(NC2=Nc3ccccc3CS2)cc1	SENP6 inh 82, SENP8 block-1 51, SENP7 inh 78 | SENP8 confirm inactive | SENP6 confirm 63 | SENP7 confirm 90 | Casp3 select 69 | SENP luc ctr inactive
Cc1cc(/C=c2/sc3nc4ccccc4n3c2=O)c(C)n1-c1ccccn1	SENP6 inh 79, SENP8 block-1 91 | SENP8 confirm inactive | SENP6 confirm 54 | SENP7 confirm inactive | Casp3 select 64 | SENP luc ctr inactive
O=C(NNC(=O)C1CCC1)c1ccc(F)cc1	none (no result: SENP6 inh, SENP8 block-1, SENP7 inh)
c1ccc(-c2ccc(-c3nc(-c4cccnc4)no3)cc2)cc1	SENP6 inh 97.2, SENP8 block-1 90.1, SENP7 inh 98.8 | SENP8 confirm 70.2 | SENP6 confirm 71.3 | SENP7 confirm 80.2 | Casp3 select 87.7 | SENP luc ctr inactive
CCOc1ncccc1C(=O)OCC(=O)c1cc(C)n(Cc2ccco2)c1C	SENP6 inh 71 | SENP8 confirm 70 | SENP6 confirm 66 | SENP7 confirm 87 | Casp3 select 58 | SENP luc ctr inactive
O=C(Nc1ccc(F)c(Cl)c1)c1nsc(Cl)c1Cl	SENP6 inh 93, SENP8 block-1 91, SENP7 inh 96 | SENP8 confirm 53 | SENP6 confirm 74 | SENP7 confirm 87 | Casp3 select 80 | SENP luc ctr inactive
Cc1ccccc1C1(CCN2CCCCC2)CCOC(C)(C)C1 (stereo not drawn)	none
Cc1nc(N/N=C\c2ccc3c(c2)OCO3)sc1C	SENP6 inh 50.4 | SENP8 confirm inactive | SENP6 confirm inactive | SENP7 confirm 75.0 | Casp3 select inactive | SENP luc ctr inactive
Cc1ccnc(NC(=O)Nc2ccc(F)cc2)c1	SENP6 inh 70.6 | SENP8 confirm inactive | SENP6 confirm inactive | SENP7 confirm inactive | Casp3 select inactive | SENP luc ctr inactive
CCC(=O)N(Cc1ccco1)C1CC(=O)N(c2ccccc2)C1=O (stereo not drawn)	none
C=C1CC[C@@H]2[C@](C)(CCC[C@@]2(C)/C=C/[C@@H](O)C(C)(C)O)[C@H]1CC(=O)NCCS(=O)(=O)O	none (no result: SENP6 inh, SENP8 block-1, SENP7 inh)
O=C(Nc1cc([N+](=O)[O-])ccc1O)c1cccc(C(=O)Nc2cc([N+](=O)[O-])ccc2O)c1	none (no result: SENP6 inh, SENP8 block-1, SENP7 inh)
Cc1nnc(NC(=O)C2COc3ccccc3O2)s1 (stereo not drawn)	none

Compound activity: PubChem, Sanford-Burnham Center for Chemical Genomics
